Calls of active or inactive are those of the source. The rule behind the calls is not given here. *1 amine or outer side, *2 acyl side, *3 side chain or, on linkers, in order; H or OH if unused. Where a SMILES comes first, the peptide text is derived from it. Bridges are numbered along the chain shown (N, C = ends). TBMB = c1c(C[*:1])cc(C[*:3])cc1C[*:2]; mXylylene = c1cc(C[*:1])cc(C[*:2])c1
Columns and labels:
Sortase A [1] = target: T1, Sortase A (Staphylococcus aureus, UniProt Q9S446); test: Inhibition of Staphylococcus aureus His6-biotinylated SrtA expressed in Escherichia coli XL1-blue using Dabcyl-LPETG-Edans as substrate assessed as residual activity by fluorescence assay
T1 sequence (Q9S446 whole entry): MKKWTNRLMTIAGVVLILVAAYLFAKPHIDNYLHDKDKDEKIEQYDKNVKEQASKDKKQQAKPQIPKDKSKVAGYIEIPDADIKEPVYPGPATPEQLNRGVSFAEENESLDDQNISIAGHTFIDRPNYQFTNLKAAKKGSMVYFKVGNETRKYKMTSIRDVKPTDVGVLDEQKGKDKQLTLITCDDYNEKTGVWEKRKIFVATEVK
Method in brief: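 (His)6-SrtA26−206 from E. coli XL1-blue, purified by Ni affinity and gel filtration. Enzyme at 2.5 μM incubated with varied peptide concentrations (up to 300 μM). Residual activity measured with 20 μM Dabcyl-LPETG-Edans and 200 μM triglycine in 50 mM Tris-Cl pH 7.4, 150 mM NaCl, 5 mM CaCl2, 0.1% BSA, 37 °C. Fluorescence read at ex 350/em 480 nm. Ki from Supporting Information equations; at least three measurements.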

Sortase A [2] = target: T1, Sortase A; test: Binding affinity to Staphylococcus aureus His6-biotinylated SrtA expressed in Escherichia coli XL1-blue using fluorescein-tagged compound after 15 mins by fluorescence polarization
Method in brief: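 Serial dilutions of SrtA mixed with 200 nM fluorescein-labeled bicyclic peptide in 50 mM Tris-Cl pH 7.4, 150 mM NaCl, 5 mM CaCl2; 15 min at room temperature. Fluorescence polarization read at 485 nm excitation / 535 nm emission. Kd obtained by nonlinear regression of polarization against total SrtA concentration.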

[3] = target: Urokinase-type plasminogen activator (Homo sapiens, UniProt P00749); test: Inhibition of human uPA using fluorogenic Z-Gly-Gly-Arg-AMC as substrate
[4] = Inhibition of recombinant Staphylococcus aureus SrtA N24 deletion mutant by using abz-LPATG-dnp as substrate
Staphylococcus aureus = test: Induction of Fluo-GSLPETGGS substrate transfer to cell wall of SrtA knockout Staphylococcus aureus SKM12 at 1 mM after 24 hrs by fluorescence assay; format: functional
Sortase A [5] = target: T1, Sortase A; test: (§1) Inhibition of SrtA-mediated incorporation of Fluo-GSLPETGGS substrate to cell wall of Staphylococcus aureus Newman after 24 hrs by fluorescence assay; set-up: species or system Staphylococcus aureus subsp. aureus str. Newman
[6] = target: T2, Sortase A (Staphylococcus aureus) (UniProt Q9S446); test: as §1; details: Staphylococcus aureus subsp. aureus str. Newman
T2 sequence (whole entry): T1 sequence (Q9S446 whole entry)

Structure (SMILES)	Ki (Sortase A [1]) [µM]	further results
CC(C)C[C@@H]1NC(=O)[C@H](CCC(N)=O)NC(=O)[C@@H]2CCCN2C(=O)[C@@H](NC(=O)[C@H](C)N)CSCc2cc3cc(c2)CSC[C@H](NC(=O)[C@@H]2CCCN2C(=O)[C@@H]2CCCN2C1=O)C(=O)N[C@@H](CCCNC(=N)N)NC(=O)[C@H](C(C)C)NC(=O)[C@H](CO)C(=O)N[C@H](C(=O)NCC(N)=O)CSC3	4.3	Kd (Sortase A [2]): 8.8 µM
CC(C)[C@@H]1NC(=O)[C@H](CCC(=O)O)NC(=O)[C@H](Cc2ccc(O)cc2)NC(=O)[C@H](CCCNC(=N)N)NC(=O)[C@@H](CO)NC(=O)[C@H](NC(=O)[C@H](C)N)CSCc2cc3cc(c2)CSC[C@@H](C(=O)NCC(N)=O)NC(=O)[C@@H](C)NC(=O)[C@H](CO)NC(=O)CNC(=O)[C@H](CCCNC(=N)N)NC(=O)CNC(=O)[C@H](CCCNC(=N)N)NC(=O)[C@H](CSC3)NC(=O)[C@H](CC(=O)O)NC1=O	–	Ki [3]: 0.053 µM
O=S(=O)(O)c1cccc(-c2nn3c(-c4ccncc4)nnc3s2)c1	–	IC50 [4]: 9.3 µM
CC(C)C[C@@H]1NC(=O)[C@H](CCC(N)=O)NC(=O)[C@@H]2CCCN2C(=O)[C@@H]2CSCc3cc(cc(c3)CSC[C@@H](C(=O)NCC(=O)O)NC(=O)[C@@H]3CCCN3C(=O)[C@@H]3CCCN3C1=O)CSC[C@H](NC(=O)[C@H](C)N)C(=O)N[C@@H](Cc1c[nH]cn1)C(=O)N[C@@H](CO)C(=O)N[C@@H](CCCNC(=N)N)C(=O)N2 (H-ACHSRCPQLPPCG-OH; linker 2-6-12 via TBMB)	1.1	Activity (Staphylococcus aureus): Active; IC50 (Sortase A [5]): 167 µM; inhibition [6]: Dose-dependent effect
CC(C)C[C@@H]1NC(=O)[C@@H]2CCCN2C(=O)[C@@H](NC(=O)[C@H](C)N)CSCc2cc3cc(c2)CSC[C@H](NC(=O)[C@@H]2CCCN2C(=O)[C@@H]2CCCN2C(=O)[C@H](CC(C)C)NC1=O)C(=O)N[C@@H](Cc1cnc[nH]1)C(=O)N[C@@H](CC(C)C)C(=O)N1CCC[C@H]1C(=O)N[C@@H](CCC(N)=O)C(=O)N[C@H](C(=O)NCC(N)=O)CSC3 (H-ACPLLPPCHLPQCG-NH2; linker 2-8-13 via TBMB)	9.3 to 13.3	–
CC(C)C[C@@H]1NC(=O)[C@H](CO)NC(=O)[C@@H]2CSCc3cc(cc(c3)CSC[C@H](NC(=O)[C@H](C)N)C(=O)N3CCC[C@H]3C(=O)N[C@@H](CC(C)C)C(=O)N[C@@H](CC(C)C)C(=O)N3CCC[C@H]3C(=O)N3CCC[C@H]3C(=O)N2)CSC[C@@H](C(=O)NCC(=O)O)NC(=O)[C@H](CC(=O)O)NC1=O (H-ACPLLPPCSLDCG-OH; linker 2-8-12 via TBMB)	1.5	–
CC(C)C[C@@H]1NC(=O)[C@H](CCC(N)=O)NC(=O)[C@@H]2CCCN2C(=O)[C@@H](NC(=O)[C@H](C)N)CSCc2cccc(c2)CSC[C@@H](C(=O)NCC(N)=O)NC(=O)[C@@H]2CCCN2C(=O)[C@@H]2CCCN2C1=O (H-ACPQLPPCG-NH2; linker 2-8 via mXylylene)	4.9	–
CC(C)C[C@@H]1NC(=O)[C@@H]2CSCc3cc(cc(c3)CSC[C@H](NC(=O)[C@H](C)N)C(=O)N3CCC[C@H]3C(=O)N[C@@H](CCC(N)=O)C(=O)N[C@@H](CC(C)C)C(=O)N3CCC[C@H]3C(=O)N3CCC[C@H]3C(=O)N2)CSC[C@@H](C(=O)NCC(N)=O)NC(=O)[C@@H]2CCCN2C(=O)[C@H](Cc2ccc(O)cc2)NC1=O (H-ACPQLPPCLYPCG-NH2; linker 2-8-12 via TBMB)	7.4	–
CC(C)C[C@@H]1NC(=O)[C@H](CCC(N)=O)NC(=O)[C@@H]2CCCN2C(=O)[C@@H](NC(=O)[C@H](C)N)CSCc2cc3cc(c2)CSC[C@H](NC(=O)[C@@H]2CCCN2C(=O)[C@@H]2CCCN2C1=O)C(=O)N[C@@H](CCCNC(=N)N)C(=O)N[C@@H](C(C)C)C(=O)N[C@@H](CO)C(=O)N[C@H](C(=O)NCC(N)=O)CSC3 (H-ACPQLPPCRVSCG-NH2; linker 2-8-12 via TBMB)	4.3	–
CC[C@H](C)[C@@H]1NC(=O)CNC(=O)[C@H](CCC(N)=O)NC(=O)[C@@H](NC(=O)[C@H](C)N)CSCc2cc3cc(c2)CSC[C@H](NC(=O)[C@@H]2CCCN2C(=O)[C@@H]2CCCN2C(=O)[C@H](CC(C)C)NC1=O)C(=O)NCC(=O)N[C@@H](CCCNC(=N)N)C(=O)NCC(=O)NCC(=O)NCC(=O)N[C@H](C(=O)NCC(N)=O)CSC3 (H-ACQGILPPCGRGGGCG-NH2; linker 2-9-15 via TBMB)	42	–
CC[C@H](C)[C@@H]1NC(=O)CNC(=O)[C@H](CCC(N)=O)NC(=O)[C@@H](NC(=O)[C@H](C)N)CSCc2cc3cc(c2)CSC[C@H](NC(=O)[C@@H]2CCCN2C(=O)[C@@H]2CCCN2C(=O)[C@H](CC(C)C)NC1=O)C(=O)NCC(=O)N[C@@H](CCCNC(=N)N)C(=O)NCC(=O)NCC(=O)NCC(=O)NCC(=O)N[C@H](C(=O)NCC(N)=O)CSC3 (H-ACQGILPPCGRGGGGCG-NH2; linker 2-9-16 via TBMB)	42	–
CC(C)C[C@@H]1NC(=O)[C@H](CCC(N)=O)NC(=O)[C@@H](NC(=O)[C@H](C)N)CSCc2cc3cc(c2)CSC[C@H](NC(=O)[C@@H]2CCCN2C(=O)[C@@H]2CCCN2C(=O)[C@H](CC(C)C)NC1=O)C(=O)N1CCC[C@H]1C(=O)N[C@@H](Cc1ccccc1)C(=O)N[C@@H](CC(N)=O)C(=O)N[C@H](C(=O)NCC(N)=O)CSC3 (H-ACQLLPPCPFNCG-NH2; linker 2-8-12 via TBMB)	19.3	–
CC(C)C[C@@H]1NC(=O)[C@H](CCC(N)=O)NC(=O)[C@H](CCCNC(=N)N)NC(=O)[C@@H](NC(=O)[C@H](C)N)CSCc2cc3cc(c2)CSC[C@H](NC(=O)[C@@H]2CCCN2C(=O)[C@@H]2CCCN2C1=O)C(=O)N[C@@H](CO)C(=O)N[C@@H](Cc1ccccc1)C(=O)N[C@@H](CCC(=O)O)C(=O)N[C@H](C(=O)NCC(N)=O)CSC3 (H-ACRQLPPCSFECG-NH2; linker 2-8-12 via TBMB)	11.6	–
CC(C)C[C@@H]1NC(=O)[C@H]([C@@H](C)O)NC(=O)[C@@H](NC(=O)[C@H](C)N)CSCc2cc3cc(c2)CSC[C@H](NC(=O)[C@@H]2CCCN2C(=O)[C@@H]2CCCN2C(=O)[C@H](CC(C)C)NC1=O)C(=O)N[C@@H]([C@@H](C)O)C(=O)N1CCC[C@H]1C(=O)N[C@@H](CC(=O)O)C(=O)N[C@@H](CCC(N)=O)C(=O)N[C@H](C(=O)NCC(N)=O)CSC3 (H-ACTLLPPCTPDQCG-NH2; linker 2-8-13 via TBMB)	32.1	–
CC(C)C[C@@H]1NC(=O)[C@H](CCC(N)=O)NC(=O)[C@@H]2CCCN2C(=O)[C@@H]2CSCc3cc(cc(c3)CSC[C@@H](C(=O)NCC(N)=O)NC(=O)[C@@H]3CCCN3C(=O)[C@@H]3CCCN3C1=O)CSC[C@H](NC(=O)[C@H](C)N)C(=O)N[C@@H]([C@@H](C)O)C(=O)N[C@@H](CCC(N)=O)C(=O)N[C@@H](CCCNC(=N)N)C(=O)N2 (H-ACTQRCPQLPPCG-NH2; linker 2-6-12 via TBMB)	2.4	Kd (Sortase A [2]): 1.5 µM
CC(C)C[C@@H]1NC(=O)[C@H](CCC(N)=O)NC(=O)[C@@H]2CCCN2C(=O)[C@@H]2CSCc3cc(cc(c3)CSC[C@@H](C(=O)NCC(=O)O)NC(=O)[C@@H]3CCCN3C(=O)[C@@H]3CCCN3C1=O)CSC[C@H](NC(=O)[C@H](C)N)C(=O)N[C@@H]([C@@H](C)O)C(=O)N[C@@H](CO)C(=O)N[C@@H](CCCNC(=N)N)C(=O)N2 (H-ACTSRCPQLPPCG-OH; linker 2-6-12 via TBMB)	1.8	–

— ChEMBL document CHEMBL3860034, “Development of Potent and Selective S. aureus Sortase A Inhibitors Based on Peptide Macrocycles” (ACS Med Chem Lett, 2016)
